Reference: ChEMBL document CHEMBL5154669, “G-Quadruplex DNA as a Target in Pathogenic Bacteria: Efficacy of an Extended Naphthalene Diimide Ligand and Its Mode of Action” (J Med Chem, 2022)

Experiments:
Pseudomonas aeruginosa = experiment: Antimicrobial activity against Pseudomonas aeruginosa LMG 6395 assessed as inhibition of bacterial growth in presence of D11 incubated for 20 hrs; conditions: LMG 6395, 20 h
Bacillus cereus [1] = experiment: Antimicrobial activity against Bacillus cereus ATCC 10987 assessed as inhibition of bacterial growth in presence of D11 incubated for 20 hrs; conditions: ATCC 10987, 20 h
Staphylococcus aureus [2] = experiment: Bacteriostatic activity against Staphylococcus aureus LMG 8224 assessed as inhibition of bacterial growth; format: functional
Method in brief: (§1)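 A standard MIC plate (128–2 μM, cMHB, 20 h, 37 °C) was read at OD600. Each well then seeded at 10% a fresh compound-free cMHB plate, grown another 20 h at 37 °C and read at OD600. No growth at the same concentration in both plates counted as bactericidal. Growth above the MIC counted as bacteriostatic. Done in triplicate.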

Enterococcus faecium [3] = experiment: Antimicrobial activity against Enterococcus faecium LMG 16003 assessed as inhibition of bacterial growth in presence of D11 incubated for 20 hrs; conditions: LMG 16003, 20 h
Enterococcus faecalis = experiment: Antibacterial activity against Enterococcus faecalis LMG 16216 assessed as inhibition of bacterial growth incubated for 20 hrs by CLSI based broth microdilution method; format: functional
Method in brief: (§2)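 Broth microdilution in cation-adjusted Mueller-Hinton broth following CLSI guidelines. DMSO stocks were at 10 mM; compounds were twofold serially diluted over 128 to 2 μM. The inoculum was at 5 × 10⁵, prepared from colonies grown 20 h at 37 °C and adjusted to 0.5 McFarland. Plates ran 20 h at 37 °C with OD600 read-out. MIC was the lowest concentration inhibiting visible growth, in triplicate.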

Staphylococcus aureus [4] = experiment: Antimicrobial activity against Staphylococcus aureus LMG 8224 assessed as inhibition of bacterial growth in presence of D11 incubated for 20 hrs; conditions: LMG 8224, 20 h
Bacillus cereus [5] = experiment: Antibacterial activity against Bacillus cereus ATCC 10987 assessed as inhibition of bacterial growth incubated for 20 hrs by CLSI based broth microdilution method; format: functional
Method in brief: as §2

DNA [6] = experiment: Stabilization of Staphylococcus aureus in G-quadruplex DNA GGGTTTGGGGCGGCGGTTGG assessed as melting temperature at 10 uM incubated for 16 hrs by […]; format: nucleic-acid assay
Method in brief: (§3)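 Readout was CD melting, not FRET: 2.5 μM oligonucleotide in 10 mM lithium cacodylate pH 7.4 with KCl set per sequence (initial Tm 60-70 °C). Annealed 95 °C 5 min, cooled to room temperature over 4 h, then ligand 10 μM (4 equiv) equilibrated 16 h at 20 °C. Ellipticity at 260 nm tracked every 0.1 °C, 20-95 °C at 5 °C/min; Tm by van't Hoff two-state fit.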

Enterococcus faecium [7] = experiment: Antibacterial activity against Enterococcus faecium LMG 16003; format: functional, organism-based; conditions: DDE = dose-dependent effect
Method in brief: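 Cultures were inoculated at 2% and grown at 37 °C, with OD600 read every 5 min for 8 h. NDI-10 was added at exponential-phase onset (~3 h). Concentrations were 32, 16, 8 and 4 μM for E. coli, and 16, 8, 4 and […] μM for the Gram-positive strains.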

Escherichia coli [8] = experiment: Antimicrobial activity against Escherichia coli LMG 8223 assessed as inhibition of bacterial growth in presence of D11 incubated for 20 hrs; conditions: LMG 8223, 20 h
DNA [9] = experiment: Stabilization of Staphylococcus aureus in G Quadruplex DNA GGGGCTAATTGGGGCTGGTGG assessed as melting at 10 uM incubated for 16 hrs temperature by […]; format: nucleic-acid assay
Method in brief: as §3

Enterobacter cloacae = experiment: Bactericidal activity against Enterobacter cloacae LMG 02783 assessed as inhibition of bacterial growth; format: functional
Method in brief: as §1

Enterococcus faecium [10] = experiment: Bacteriostatic activity against Enterococcus faecium LMG 16003 assessed as inhibition of bacterial growth; format: functional
Method in brief: as §1

DNA [11] = experiment: Stabilization of Staphylococcus aureus in G-quadruplex DNA GGGTTTGGGGCGGCGGTTGG assessed as change in melting temperature at 10 uM incubated for 16 hrs by FRET method; format: nucleic-acid assay; conditions: in the assay text read “by CD melting method” for “by FRET method”
Klebsiella aerogenes [12] = experiment: Antimicrobial activity against Enterobacter aerogenes LMG 02094 assessed as inhibition of bacterial growth in presence of D11 incubated for 20 hrs; conditions: LMG 02094, 20 h
Klebsiella pneumoniae = experiment: Antibacterial activity against Klebsiella pneumoniae LMG 20218 assessed as inhibition of bacterial growth incubated for 20 hrs by CLSI based broth microdilution method; format: functional
Method in brief: as §2

Klebsiella aerogenes [13] = experiment: Antibacterial activity against Enterobacter aerogenes LMG 02094 assessed as inhibition of bacterial growth incubated for 20 hrs by CLSI based broth microdilution method; format: functional
Method in brief: as §2

DNA [14] = experiment: Stabilization of Escherichia coli in G-quadruplex DNA GGG GCG GGG TGG GTT GG assessed as change in melting temperature at 10 uM incubated for 16 hrs by CD melting method
Escherichia coli [15] = experiment: Bactericidal against Escherichia coli LMG 8223 assessed as inhibition of bacterial growth; format: functional
Method in brief: as §1

Escherichia coli [16] = experiment: Antibacterial activity against Escherichia coli LMG 8223 infected in Galleria mellonella assessed as survival at 5 to 10 mg/kg after 5 days; format: functional; conditions: dose 5-10 mg/kg, time 5 day
Method in brief: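 Larvae, 20 per group, were infected with 10 µL of saline-washed bacteria into the left proleg: E. coli at 10⁶ CFU/worm and S. aureus at 10⁵ CFU/worm. After 1 h at 37 °C, the compound (5 or 10 mg/kg) was injected into the last right proleg. Controls were meropenem 5 mg/kg (E. coli), rifampicin 10 mg/kg (S. aureus) and NaCl 0.9%. Mortality was followed over 5 d at 37 °C.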

Staphylococcus aureus [17] = experiment: Antibacterial activity against Staphylococcus aureus LMG 10147 assessed as inhibition of bacterial growth incubated for 20 hrs by CLSI based broth microdilution method; format: functional
Method in brief: as §2

DNA [18] = experiment: Stabilization of Escherichia coli in G-quadruplex DNA GGT GGG GAG GGG TAA GGG G assessed as change in melting temperature at 10 uM incubated for 16 hrs by FRET method; format: nucleic-acid assay; conditions: in the assay text read “by CD melting method” for “by FRET method”
Method in brief: as §3

Acinetobacter baumannii = experiment: Bacteriostatic activity against Acinetobacter baumannii LMG 01041 assessed as inhibition of bacterial growth; format: functional
Method in brief: as §1

Staphylococcus aureus [19] = experiment: Antibacterial activity against Staphylococcus aureus LMG 8224 assessed as inhibition of bacterial growth incubated for 20 hrs by CLSI based broth microdilution method; format: functional
Method in brief: as §2

DNA [20] = experiment: Stabilization of Staphylococcus aureus in G-quadruplex DNA GGA AGG AGG GGT GAC AGG G assessed as change in melting temperature at 10 uM incubated for 16 hrs by […]; format: nucleic-acid assay
Method in brief: as §3

Escherichia coli [21] = experiment: Antibacterial activity against Escherichia coli LMG 8223 assessed as inhibition of bacterial growth incubated for 20 hrs by CLSI based broth microdilution method; format: functional
Method in brief: as §2

Staphylococcus aureus [22] = experiment: Antibacterial activity against Staphylococcus aureus LMG 15975 assessed as inhibition of bacterial growth incubated for 20 hrs by CLSI based broth microdilution method; format: functional
Method in brief: as §2

## CN(C)CCCn1c(=O)c2ccc3c(=O)n(CCCN(C)C)c(=O)c4c5[nH]c6ccccc6[nH]c5c(c1=O)c2c34.O=C(O)C(F)(F)F.O=C(O)C(F)(F)F
Pseudomonas aeruginosa
  MIC: 4 µM
Bacillus cereus [1]
  MIC: 8 µM
Staphylococcus aureus [2]
  MIC: 128 µM
Enterococcus faecium [3]
  MIC: 4 µM
Enterococcus faecalis
  MIC: 4 µM
Staphylococcus aureus [4]
  MIC: 16 µM
Bacillus cereus [5]
  MIC: 8 µM
DNA [6]
  Tm: > 95 °C
Enterococcus faecium [7]
  Activity: Dde
Escherichia coli [8]
  MIC: < 0.5 µM
DNA [9]
  Tm: 88.3 °C
Enterobacter cloacae
  MIC: 8 µM
Enterococcus faecium [10]
  MIC: 32 µM
DNA [11]
  ΔTm: > 35.6 °C
Klebsiella aerogenes [12]
  MIC: 8 µM
Klebsiella pneumoniae
  MIC: > 128 µM
Klebsiella aerogenes [13]
  MIC: 32 µM
DNA [14]
  ΔTm: 18.8 °C
Escherichia coli [15]
  MIC: 16 µM
Escherichia coli [16]
  Activity: 90%
Staphylococcus aureus [17]
  MIC: 16 µM
DNA [18]
  ΔTm: 31 °C
Acinetobacter baumannii
  MIC: 128 µM
Staphylococcus aureus [19]
  MIC: 16 µM
DNA [20]
  ΔTm: > 30.8 °C
Escherichia coli [21]
  MIC: 16 µM
Staphylococcus aureus [22]
  MIC: 16 µM
